Screening results: PubChem BioAssay, Broad Institute
The full list was thinned out, with hits kept by preference.
IDH1 R132H inh = inhibitors of IDH1 R132H reductase, primary screen, biochemical, plate reader, single point; Isocitrate dehydrogenase [NADP] cytoplasmic (Homo sapiens), O75874; hit rate 0.18% among 70,000; inhibition, % at 10 µM; diaphorase/resazurin fluorescence, 60 min; in the data active = inhibition above about 34%; inconclusive = no clear call, values can overlap the other calls; inactive = below about 11%;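 note: 0% = DMSO and 100% = no enzyme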
GASC1 inh = inhibitors of GASC-1 (KDM4C) histone demethylase, primary screen, biochemical, single concentration HTS; GST-KDM4C 2-372, H3K9me3 peptide, LANCE TR-FRET; hit rate 0.15% among 96,000; Lysine-specific demethylase 4C (Homo sapiens), Q9H3R0; inhibition, % at 12.5 µM;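 active = mean replicate inhibition above about 25%, with at least 55% of replicates also reaching it, limit read from the data, passing the limit was not always enough; inconclusive = only one of those two conditions met; inactive = neither condition met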
Target sequence (Q9H3R0 2-372 limits assumed): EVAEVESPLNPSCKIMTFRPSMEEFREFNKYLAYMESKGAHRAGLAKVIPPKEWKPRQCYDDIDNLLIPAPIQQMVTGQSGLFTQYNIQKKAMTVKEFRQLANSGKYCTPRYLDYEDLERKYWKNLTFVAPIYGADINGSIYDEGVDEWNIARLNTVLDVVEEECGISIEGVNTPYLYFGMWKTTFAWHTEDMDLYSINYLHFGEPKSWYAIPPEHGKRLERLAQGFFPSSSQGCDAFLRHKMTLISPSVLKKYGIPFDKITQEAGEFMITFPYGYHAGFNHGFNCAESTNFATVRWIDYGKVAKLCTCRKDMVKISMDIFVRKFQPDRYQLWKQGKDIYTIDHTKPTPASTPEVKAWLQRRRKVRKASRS
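Material: N-terminal GST-fused human GASC-1 (KDM4C) fragment, residues 2-372. Input: 10 nM enzyme. Incubation: enzyme reaction 30 min, then detection 60 min, both room temperature. Doses: one test concentration per compound. Read-out basis: inhibition from TR-FRET ratio decrease. Detection: LANCE TR-FRET, excitation 340 nm, emissions 618 and 671 nm.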
T cruzi growth-1 = T. cruzi intracellular proliferation inhibitors, primary screen, cell-based, beta-gal Tulahuen parasites, NIH3T3 host, luminescence. hit rate 5.9% among 77,000. T. cruzi beta-gal in NIH3T3, GalScreen luminescence, 90 h. inhibition, % at 8.34 µM;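 active = mean inhibition above about 93%, with at least 55% of replicates each passing it, limit read from the data, passing the limit was not always enough; inconclusive = only one of those two conditions holds; inactive = neither condition holds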
T cruzi growth-2 = T. cruzi intracellular proliferation inhibitors, confirmation, cell-based, NIH3T3 host, beta-gal parasite, luminescence, cherry-pick. shares compounds with T cruzi growth-1. T. cruzi beta-gal in NIH3T3, GalScreen luminescence, 90 h. inhibition, % at 8.35 µM. hit rate 72% among 5,600. AID 651739, 2012;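 active = mean replicate inhibition above about 95% and at least 55% of replicates individually reaching it, limit read from the data; inconclusive = only one of the two criteria is met; inactive = neither criterion is met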
T cruzi growth-3 = inhibitors of intracellular T. cruzi replication, confirmation, NIH3T3 host cells, beta-gal parasites, cherry-pick, set 2; shares compounds with T cruzi growth-1; T. cruzi beta-gal in NIH3T3, GalScreen luminescence, 90 h; inhibition, % at 2.09 µM; hit rate 21% among 5,600;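 active = mean inhibition above about 95%, with at least 55% of replicates also reaching it, limit read from the data; inconclusive = meets just one of the two conditions; inactive = meets neither condition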;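 note: plate controls were neutral control median for no effect and positive control median for full effect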
NIH3T3 tox = cytotoxicity in mouse NIH/3T3 fibroblasts, confirmation, cytotoxicity control for T. cruzi proliferation inhibitor project, cell-based, cherry-pick, single point; cytotoxicity (signal decrease), % at 8.35 µM; AID 651742, 2012; shares compounds with T cruzi growth-1; NIH/3T3 viability, CellTiter-Glo ATP luminescence, 90 h; hit rate 14% among 5,600;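 active = mean signal decrease across replicates above about 35% based on untreated-well scatter, with enough replicates individually passing, limit read from the data; inconclusive = no rule stated though some were filed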;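 note: 0% = median of neutral control wells and 100% = median of positive control wells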
3T3 cytotox 2 = NIH/3T3 fibroblast cytotoxicity, confirmation, cytotoxicity control, cell-based, cherry-pick, single point, set 2 | shares compounds with T cruzi growth-1 | NIH/3T3 viability, CellTiter-Glo ATP luminescence, 90 h | hit rate 56% among 5,600 | AID 651744, 2012 | inhibition, % at 24.9 µM;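 active = mean loss of cell viability signal at or above a set limit, and enough replicates individually reaching it; inconclusive = meets only the mean limit or only the replicate share; inactive = meets neither condition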;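 note: 0% = median of neutral control wells and 100% = median of positive control wells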
* hit, by the source's call.

For C[C@H](CO)N1C[C@H](C)[C@@H](CN(C)Cc2ccc(Cl)c(Cl)c2)Oc2c(NC(=O)c3nc4ccccc4s3)cccc2C1=O the results were IDH1 R132H inh -2, GASC1 inh 1, T cruzi growth-1 102*, T cruzi growth-2 99*, T cruzi growth-3 87, NIH3T3 tox -8 and 3T3 cytotox 2 3.
For CCC(=O)N(CC)C[C@@H]1[C@@H](c2ccc(-c3ccccc3)cc2)[C@@H](CO)N1C(C)=O the results were GASC1 inh 0.
Screening Cc1noc(C)c1S(=O)(=O)Nc1ccc2c(c1)C(=O)N([C@H](C)CO)C[C@H](C)[C@H](CN(C)Cc1ccc(C(F)(F)F)cc1)OCCCC[C@@H](C)O2 returned IDH1 R132H inh 0, GASC1 inh 2, T cruzi growth-1 inconclusive, T cruzi growth-2 106*, T cruzi growth-3 -1, NIH3T3 tox 2 and 3T3 cytotox 2 inconclusive.
`COc1ccc(-c2ccc([C@H]3[C@H]4CN(S(=O)(=O)c5cccs5)CCCCN4[C@H]3CO)cc2)cc1` gave GASC1 inh 0, T cruzi growth-1 113*, T cruzi growth-2 108*, T cruzi growth-3 94, NIH3T3 tox -9 and 3T3 cytotox 2 8.
For C[C@H]1CCCCO[C@H](CN(C)CC2CCCCC2)[C@@H](C)CN([C@@H](C)CO)C(=O)c2cc(NC(=O)Nc3ccccc3)ccc2O1 the results were GASC1 inh -1 and T cruzi growth-1 82.
Screening COc1cccc(-c2ccc3c(c2)O[C@H](CN(C)Cc2cccnc2)[C@@H](C)CN([C@H](C)CO)S3(=O)=O)c1 returned IDH1 R132H inh 0, GASC1 inh 7, T cruzi growth-1 113*, T cruzi growth-2 98*, T cruzi growth-3 108*, NIH3T3 tox 64* and 3T3 cytotox 2 86*.
`COc1cccc(C#Cc2ccc([C@@H]3[C@@H](C#N)N(C(=O)C4CCCC4)[C@H]3CO)cc2)c1` gave GASC1 inh 4.
Screening C[C@@H](O)C#Cc1ccc([C@H]2[C@@H](CO)N3CCCCN(C(=O)c4ccc5c(c4)OCO5)C[C@@H]23)cc1 returned GASC1 inh 0 and T cruzi growth-1 32.
For C[C@H](CO)N1C[C@H](C)[C@@H](CN(C)CC2CC2)Oc2ccc(NS(=O)(=O)c3cccs3)cc2C1=O the results were IDH1 R132H inh 0, GASC1 inh 0 and T cruzi growth-1 24.
For CN1CCN(C(=O)C[C@@H]2CC[C@@H]3[C@H](COC[C@@H](O)CN3C(=O)c3ccccc3F)O2)CC1 the results were GASC1 inh 0 and T cruzi growth-1 22.
`COc1ccc(CN(C)C[C@@H]2Oc3ccc(NS(=O)(=O)c4ccc(C)cc4)cc3CC(=O)N([C@@H](C)CO)C[C@@H]2C)cc1` gave IDH1 R132H inh 3, GASC1 inh -2, T cruzi growth-1 108*, T cruzi growth-2 85, T cruzi growth-3 13, NIH3T3 tox 11 and 3T3 cytotox 2 22.
Screening COc1ccc(S(=O)(=O)Nc2ccc3c(c2)C(=O)N([C@@H](C)CO)C[C@H](C)[C@H](CN(C)S(=O)(=O)c2cccs2)OCCCC[C@@H](C)O3)cc1 returned GASC1 inh 0 and T cruzi growth-1 76.
Screening C[C@H]1CCCCO[C@H](CN(C)C(=O)Nc2ccc3c(c2)OCO3)[C@@H](C)CN([C@@H](C)CO)C(=O)c2cc(NC(=O)Nc3ccc(C(F)(F)F)cc3)ccc2O1 returned GASC1 inh 0 and T cruzi growth-1 79.
For C[C@H](CO)N1C[C@H](C)[C@@H](CN(C)CC2CCCCC2)OCCCC[C@H](C)Oc2ccc(NC(=O)Cc3ccccc3)cc2C1=O the results were GASC1 inh -1 and T cruzi growth-1 93.
Screening COc1ccc(S(=O)(=O)N(C)C[C@H]2OCCCC[C@@H](C)Oc3ccc(NS(=O)(=O)c4cccs4)cc3C(=O)N([C@H](C)CO)C[C@H]2C)cc1 returned GASC1 inh -3, T cruzi growth-1 110*, T cruzi growth-2 113*, T cruzi growth-3 29, NIH3T3 tox 1 and 3T3 cytotox 2 -20.
Screening C[C@@H]1CN([C@H](C)CO)S(=O)(=O)c2ccc(C#CCN(C)C)cc2O[C@@H]1CN(C)C(=O)c1ccccc1F returned IDH1 R132H inh -3, GASC1 inh 4 and T cruzi growth-1 18.
`COc1ccccc1C#Cc1ccc2c(c1)O[C@H](CN(C)Cc1ccncc1)[C@@H](C)CN([C@H](C)CO)S2(=O)=O` gave IDH1 R132H inh 0, GASC1 inh 13, T cruzi growth-1 123*, T cruzi growth-2 97*, T cruzi growth-3 102*, NIH3T3 tox 11 and 3T3 cytotox 2 71*.
Screening CN(C)C(=O)c1ccc(-c2ccc3c(c2)[C@H]2[C@H](CCN2C(=O)Cc2ccccn2)[C@H](CO)N3C)cc1 returned GASC1 inh -1 and T cruzi growth-1 90.
Screening Cc1ccc(S(=O)(=O)Nc2ccc3c(c2)C(=O)N([C@H](C)CO)C[C@@H](C)[C@H](CN(C)CC2CCCCC2)OCCCC[C@@H](C)O3)cc1 returned GASC1 inh -1, T cruzi growth-1 inconclusive, T cruzi growth-2 102*, T cruzi growth-3 85, NIH3T3 tox 27 and 3T3 cytotox 2 104*.
C[C@H](CO)N1C[C@H](C)[C@@H](CN(C)C)OCCCC[C@H](C)Oc2ccc(NC(=O)c3ccncc3)cc2C1=O was read as IDH1 R132H inh 2, GASC1 inh 0 and T cruzi growth-1 3.
For CNC(=O)C[C@H]1CC[C@H]2[C@@H](COC[C@@H](O)CN2C(=O)c2ccc3c(c2)OCO3)O1 the results were GASC1 inh -1.
For N#C[C@@H]1[C@@H](c2ccc(C#CC3(O)CCCC3)cc2)[C@@H](CO)N1C(=O)C1CCCCC1 the results were GASC1 inh 0, T cruzi growth-1 97*, T cruzi growth-2 110*, T cruzi growth-3 84, NIH3T3 tox 23 and 3T3 cytotox 2 inconclusive.
Screening OCC1OC(Oc2cc(O)cc(/C=C/c3ccccc3)c2)C(O)C(O)C1O (stereo unspecified) returned IDH1 R132H inh 1.
For O=C(Nc1ccc2c(c1)OCO2)N[C@@H]1CC[C@@H](CCNC(=O)C2CCCC2)O[C@H]1CO the results were IDH1 R132H inh -1 and GASC1 inh 0.
